According to BindingDB's records for doi:10.1021/np5000704 (University of North Carolina At Greensboro, 2014):
Positions of bridges follow the written chain, without caps; N, C: chain ends. Residues, ends and D or L forms follow the SMILES beside them.

Target: T1, Accessory gene regulator protein A (Staphylococcus aureus, UniProt P0A0I7)
T1 sequence (P0A0I7 whole entry): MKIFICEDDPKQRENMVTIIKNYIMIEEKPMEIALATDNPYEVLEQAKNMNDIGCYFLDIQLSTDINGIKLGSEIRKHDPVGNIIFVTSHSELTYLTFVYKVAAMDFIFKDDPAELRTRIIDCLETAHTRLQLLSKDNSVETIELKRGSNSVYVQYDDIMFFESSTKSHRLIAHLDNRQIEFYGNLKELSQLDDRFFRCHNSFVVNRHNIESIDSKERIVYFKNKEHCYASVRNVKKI
Assay: Inhibition of AGR quorum sensing system in methicillin-resistant Staphylococcus aureus AH2759 incubated for 15 hrs by P3-LUX reporter gene assay
Procedure, shortened: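 S. aureus AH2759 (USA300 LAC, plasmid agr P3-luxABCDE) grown overnight in TSB with chloramphenicol 10 μg/mL, then diluted to a final 1:500. Compounds were added at 0.1–1000 μM final with 1% DMSO. Incubated at 37 °C with 250 rpm shaking. OD600 and luminescence were read hourly from 15 h. IC50 came from a weighted four-parameter logistic fit of OD-normalized luminescence; growth-delayed wells were excluded. AIP-2 (2–500 nM) was the control.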

| Compound | IC50 [µM] |
| --- | --- |
| O=C1c2cc(O)cc(O)c2C(=O)c2c(O)cc(CO)cc21 | 8.1 |
| C[C@H](O)Cc1cc(O)c2c(c1)C(=O)c1cc(O)cc(O)c1C2=O | 8.9 |
| CC(=O)Cc1cc(O)c2c(c1)C(=O)c1cc(O)cc(O)c1C2=O | 19.8 |
| C[C@@H](O)[C@@H](O)c1cc(O)c2c(c1)C(=O)c1cc(O)cc(O)c1C2=O | 26.5 |
| CC(=O)C(O)c1cc(O)c2c(c1)C(=O)c1cc(O)cc(O)c1C2=O (stereo not given) | 30.1 |
| O=C(O)c1cc(O)c2c(c1)C(=O)c1cc(O)c(O)c(O)c1C2=O | 120 |
| CC(C)C[C@@H]1NC(=O)[C@H](CO)NC(=O)[C@H](CO)NC(=O)[C@@H](NC(=O)[C@H](C)NC(=O)[C@H](CC(N)=O)NC(=O)[C@@H](NC(=O)CN)C(C)C)CSC(=O)[C@H](Cc2ccccc2)NC1=O (H-GVNACSSLF; thioester 5-C) | 0.012 |
| Cc1cc(O)c2c(c1)C(=O)c1cc(O)cc(O)c1C2=O [1,3,8-trihydroxy-6-methylanthra-9,10-quinone] | 17.1 |
| O=C(O)c1cc(O)c2c(c1)C(=O)c1cc(O)c(Cl)c(O)c1C2=O [6-chloro-4,5,7-trihydroxy-9,10-dioxo-9,10-dihydroanthracene-2-carboxylic acid] | 37.8 |
| O=C(O)c1cc(O)c2c(c1)C(=O)c1cc(O)cc(O)c1C2=O [MLS000876948] | 30.6 |
